In ChEMBL document CHEMBL1159323, “Lignanamides and nonalkaloidal components of Hyoscyamus niger seeds” (J Nat Prod, 2002):

These compounds were tested on LNCaP (assay: Cytotoxicity against human LNCAP cells after 48 hrs by MTT assay).
Assay type: functional, cell-based
Method in brief: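 LNCaP cells (ATCC CRL1740) grown in RPMI with 10% FBS, streptomycin and penicillin at 37 °C, 5% CO2. Seeded 2 × 10^5 cells/well and exposed to a range of compound concentrations for 48 h at 37 °C. MTT was then added for 4 h at 37 °C. Formazan was dissolved in DMSO and absorbance read at 540 nm. IC50 derived; run in triplicate.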

SMILES | IC50 [µM]
COc1cc(/C=C/C(=O)OCCCCCCCCCCCCCCCCCCCCCCCCOC(=O)/C=C/c2ccc(O)c(OC)c2)ccc1O | > 100
CCCCC/C=C\C/C=C\CCCCCCCC(=O)OC(CO)COC(=O)CCCCCCC/C=C/C/C=C/CCCCC (stereo unspecified) | > 100
CCCCC/C=C\C/C=C\CCCCCCCC(=O)OCC(O)COC(=O)CCCCCCCCCCCCCCCCCC (stereo unspecified) | > 100
CCCCC/C=C\C/C=C\CCCCCCCC(=O)OCC(O)CO (stereo unspecified) | > 100
CCCCC/C=C\C/C=C/CCCCCCCC(=O)OCC(O)COC(=O)CCCCCCC/C=C\CCCCCCCC (stereo unspecified) | > 100
COc1cc([C@@H]2c3cc(O)c(OC)cc3C=C(C(=O)NCCc3ccc(O)cc3)[C@H]2C(=O)NCCc2ccc(O)cc2)ccc1O [CANNABISIN D] | 81
COc1cc(/C=C(C(=O)NCCc2ccc(O)cc2)\C(=C/c2ccc(O)c(OC)c2)C(=O)NCCc2ccc(O)cc2)ccc1O [CANNABISIN G] | 76
CCCCCCCCCCCCCCCCCC(=O)OCC(O)CO (stereo unspecified) [GLYCERYL MONOSTEARATE] | > 100
COc1cc([C@@H]2Oc3c(OC)cc(/C=C/C(=O)NCCc4ccc(O)cc4)cc3[C@H]2C(=O)NCCc2ccc(O)cc2)ccc1O [GROSSAMIDE] | 33
COc1cc(/C=C(C(=O)NCCc2ccc(O)cc2)/C(=C/c2ccc(O)c(OC)c2)C(=O)NCCc2ccc(O)cc2)ccc1O [HYOSCYAMIDE] | > 100
COc1cc(/C=C/C(=O)NCCc2ccc(O)cc2)ccc1O [N-TRANS-FERULOYL TYRAMINE] | > 100
